Reference: article PMC2800315 (Japanese Journal of Clinical Oncology, 2009)
Where two headings read alike, the source gives them in different places.

Legend:
[1] = Safety and tolerability, adverse events; assay type: in vivo, Japanese patients
How it was run: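 Open-label 3+3 dose escalation with daily oral dosing up to 10 mg/day in 28-day cycles. Adverse events monitored throughout and graded by NCI CTCAE v3.0, recorded until 28 days after stopping. DLT: grade ≥3 haematologic or non-haematologic event, or grade ≥3 lab abnormality, within the first 4 weeks and suspected drug-related. Antiemetic and anti-hyperlipidaemia therapy allowed.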

[2] = patients with advanced cancer, cited from earlier work; for AUCτ: mean
advanced solid tumors = test: Tumor response according to RECIST; assay type: in vivo, Japanese patients
How it was run: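 Patients had ≥1 measurable lesion and took continuous once-daily oral dosing in 28-day cycles, continued until progression. Tumour assessed by RECIST every 2 months and at study end. Outcomes summarised descriptively.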

[3] = 2.5 mg/day (n = 3), G1/2, all courses
[4] = 2.5 mg/day (n = 3), G3/4, all courses
[5] = 5 mg/day (n = 3), G1/2, all courses
[6] = 5 mg/day (n = 3), G3/4, all courses
[7] = 10 mg/day (n = 3), G1/2, all courses
[8] = 10 mg/day (n = 3), G3/4, all courses
[9] = Total, all doses and grades, all courses
[10] = one patient with esophageal carcinoma, 10 mg/day, day 58

CO[C@H]1C[C@@H]2CC[C@@H](C)[C@@](O)(O2)C(=O)C(=O)N2CCCC[C@H]2C(=O)O[C@H]([C@H](C)C[C@@H]2CC[C@@H](OCCO)[C@H](OC)C2)CC(=O)[C@H](C)/C=C(\C)[C@@H](O)[C@@H](OC)C(=O)[C@H](C)C[C@H](C)/C=C/C=C/C=C/1C [RAD001, everolimus]
4: Number of patients with adverse event: Anorexia [1, 9] | Number of patients with adverse event: Rash [1, 9]
0.238 ± 0.077 µg·h/mL: AUCτ ([2]; daily dose 5 mg)
0.514 ± 0.231 µg·h/mL: AUCτ ([2]; daily dose 10 mg)
10 mg/day: Dosage recommended for further development ([1]; Japanese patients with advanced solid malignancies)
grade 2: Pneumonitis, grade ([1]; one patient with colon cancer, 5 mg/day, after 142 days of therapy)
3: Number of patients with adverse event: Rash [1, 7] | Number of patients with adverse event: Thrombocytopenia [1, 7] | Number of patients with adverse event: Leukopenia [1, 9]
not observed: Hyperlipidemia ([1]; all cohorts) | Dose-limiting toxicities (DLTs) ([1]; first cycle of treatment (28 days), 2.5, 5.0 or 10.0 mg/day)
33%: Leukopenia, all grades, patients ([1]; overall, nine patients)
1: Number of patients with adverse event: Anorexia [1, 3] | Number of patients with adverse event: Hypertension [1, 3] | Number of patients with adverse event: Leukopenia [1, 3] | Number of patients with adverse event: Nausea [1, 3] | Number of patients with adverse event: Neutropenia [1, 3] | Number of patients with adverse event: Stomatitis [1, 3] | Number of patients with adverse event: Weight decreased [1, 3] | Number of patients with adverse event: Fatigue [1, 5] | Number of patients with adverse event: Glucose tolerance impaired [1, 5] | Number of patients with adverse event: Pneumonitis [1, 5] | Number of patients with adverse event: Rash [1, 5] | Number of patients with adverse event: Anemia [1, 7] | Number of patients with adverse event: Anorexia [1, 7] | Number of patients with adverse event: Nausea [1, 7] | Number of patients with adverse event: Weight decreased [1, 7] | Number of patients with adverse event: Fatigue [1, 8] | Number of patients with adverse event: Hemorrhage [1, 8] | Number of patients with adverse event: Hyperglycemia [1, 8] | Number of patients with adverse event: Stomatitis [1, 8] | Number of patients with adverse event: Anemia [1, 9] | Number of patients with adverse event: Glucose tolerance impaired [1, 9] | Number of patients with adverse event: Hemorrhage [1, 9] | Number of patients with adverse event: Hyperglycemia [1, 9] | Number of patients with adverse event: Hypertension [1, 9] | Number of patients with adverse event: Neutropenia [1, 9] | Number of patients with adverse event: Pneumonitis [1, 9]
Grade 3: Hyperglycemia, grade ([1]; one patient with colorectal cancer, 10 mg/day, day 98) | Fatigue, grade [1, 10] | Stomatitis, grade [1, 10]
0: Number of patients with adverse event: Anemia [1, 3] | Number of patients with adverse event: Diarrhea [1, 3] | Number of patients with adverse event: Fatigue [1, 3] | Number of patients with adverse event: Glucose tolerance impaired [1, 3] | Number of patients with adverse event: Hemorrhage [1, 3] | Number of patients with adverse event: Hyperglycemia [1, 3] | Number of patients with adverse event: Mucosal inflammation [1, 3] | Number of patients with adverse event: Pneumonitis [1, 3] | Number of patients with adverse event: Rash [1, 3] | Number of patients with adverse event: Thrombocytopenia [1, 3] | Number of patients with adverse event: Anemia [1, 4] | Number of patients with adverse event: Anorexia [1, 4] | Number of patients with adverse event: Diarrhea [1, 4] | Number of patients with adverse event: Elevated ALT or AST [1, 4] | Number of patients with adverse event: Fatigue [1, 4] | Number of patients with adverse event: Glucose tolerance impaired [1, 4] | Number of patients with adverse event: Hemorrhage [1, 4] | Number of patients with adverse event: Hyperglycemia [1, 4] | Number of patients with adverse event: Hypertension [1, 4] | Number of patients with adverse event: Leukopenia [1, 4] | Number of patients with adverse event: Mucosal inflammation [1, 4] | Number of patients with adverse event: Nausea [1, 4] | Number of patients with adverse event: Neutropenia [1, 4] | Number of patients with adverse event: Pneumonitis [1, 4] | Number of patients with adverse event: Rash [1, 4] | Number of patients with adverse event: Stomatitis [1, 4] | Number of patients with adverse event: Thrombocytopenia [1, 4] | Number of patients with adverse event: Weight decreased [1, 4] | Number of patients with adverse event: Anemia [1, 5] | Number of patients with adverse event: Elevated ALT or AST [1, 5] | Number of patients with adverse event: Hemorrhage [1, 5] | Number of patients with adverse event: Hyperglycemia [1, 5] | Number of patients with adverse event: Hypertension [1, 5] | Number of patients with adverse event: Mucosal inflammation [1, 5] | Number of patients with adverse event: Nausea [1, 5] | Number of patients with adverse event: Neutropenia [1, 5] | Number of patients with adverse event: Stomatitis [1, 5] | Number of patients with adverse event: Weight decreased [1, 5] | Number of patients with adverse event: Anemia [1, 6] | Number of patients with adverse event: Anorexia [1, 6] | Number of patients with adverse event: Diarrhea [1, 6] | Number of patients with adverse event: Elevated ALT or AST [1, 6] | Number of patients with adverse event: Fatigue [1, 6] | Number of patients with adverse event: Glucose tolerance impaired [1, 6] | Number of patients with adverse event: Hemorrhage [1, 6] | Number of patients with adverse event: Hyperglycemia [1, 6] | Number of patients with adverse event: Hypertension [1, 6] | Number of patients with adverse event: Leukopenia [1, 6] | Number of patients with adverse event: Mucosal inflammation [1, 6] | Number of patients with adverse event: Nausea [1, 6] | Number of patients with adverse event: Neutropenia [1, 6] | Number of patients with adverse event: Pneumonitis [1, 6] | Number of patients with adverse event: Rash [1, 6] | Number of patients with adverse event: Stomatitis [1, 6] | Number of patients with adverse event: Thrombocytopenia [1, 6] | Number of patients with adverse event: Weight decreased [1, 6] | Number of patients with adverse event: Diarrhea [1, 7] | Number of patients with adverse event: Elevated ALT or AST [1, 7] | Number of patients with adverse event: Fatigue [1, 7] | Number of patients with adverse event: Glucose tolerance impaired [1, 7] | Number of patients with adverse event: Hemorrhage [1, 7] | Number of patients with adverse event: Hyperglycemia [1, 7] | Number of patients with adverse event: Hypertension [1, 7] | Number of patients with adverse event: Leukopenia [1, 7] | Number of patients with adverse event: Neutropenia [1, 7] | Number of patients with adverse event: Pneumonitis [1, 7] | Number of patients with adverse event: Stomatitis [1, 7] | Number of patients with adverse event: Anemia [1, 8] | Number of patients with adverse event: Anorexia [1, 8] | Number of patients with adverse event: Diarrhea [1, 8] | Number of patients with adverse event: Elevated ALT or AST [1, 8] | Number of patients with adverse event: Glucose tolerance impaired [1, 8] | Number of patients with adverse event: Hypertension [1, 8] | Number of patients with adverse event: Leukopenia [1, 8] | Number of patients with adverse event: Mucosal inflammation [1, 8] | Number of patients with adverse event: Nausea [1, 8] | Number of patients with adverse event: Neutropenia [1, 8] | Number of patients with adverse event: Pneumonitis [1, 8] | Number of patients with adverse event: Rash [1, 8] | Number of patients with adverse event: Thrombocytopenia [1, 8] | Number of patients with adverse event: Weight decreased [1, 8]
> 4 months: Duration of partial response (advanced solid tumors; patient with gastric adenocarcinoma and liver metastases, 10 mg/day)
44%: Anorexia, all grades, patients ([1]; overall, nine patients) | Rash, all grades, patients ([1]; overall, nine patients)
56%: Thrombocytopenia, all grades, patients ([1]; overall, nine patients)
two of three: Patients with marked tumor shrinkage (advanced solid tumors; daily dose of 10 mg, esophageal and gastric cancer)
0.032 ± 0.009 µg/mL: Cmax ([2]; daily dose 5 mg, mean ± SD)
2: Number of patients with adverse event: Elevated ALT or AST [1, 3] | Number of patients with adverse event: Anorexia [1, 5] | Number of patients with adverse event: Diarrhea [1, 5] | Number of patients with adverse event: Leukopenia [1, 5] | Number of patients with adverse event: Thrombocytopenia [1, 5] | Number of patients with adverse event: Mucosal inflammation [1, 7] | Number of patients with adverse event: Diarrhea [1, 9] | Number of patients with adverse event: Elevated ALT or AST [1, 9] | Number of patients with adverse event: Fatigue [1, 9] | Number of patients with adverse event: Mucosal inflammation [1, 9] | Number of patients with adverse event: Nausea [1, 9] | Number of patients with adverse event: Stomatitis [1, 9] | Number of patients with adverse event: Weight decreased [1, 9]
5: Number of patients with adverse event: Thrombocytopenia [1, 9]
